Published values of several laboratories.
Target: Serine/threonine-protein kinase 25 (STK25, Homo sapiens, UniProt O00506)

SMILES | test | conditions | measurement | value
C[C@@H]1CN(c2cc(-c3n[nH]c4ccc(OC5(C)CC5)cc34)ncn2)C[C@H](C)O1 | cell-free assay, competition with immobilised ligand | 0.1 µM | remaining binding | 100%
CCCS(=O)(=O)Nc1ccc(F)c(C(=O)c2c[nH]c3ncc(-c4ccc(Cl)cc4)cc23)c1F | enzyme activity, inhibitor | 1 µM | inhibition | < 10%
Cc1sc(C(=O)NC2COC2)cc1-n1cc(NC(=O)Nc2c(F)cccc2Cl)cn1 | enzyme activity, inhibitor | 10 µM | remaining activity | 70.5%
N#CCCc1ccc2c(c1)-c1[nH]c3ccc([N+](=O)[O-])cc3c1CC(=O)N2 | cell-free assay | 0.5 µM | remaining signal | 91.1%
CC(C)(C)c1nc(-c2cccc(NS(=O)(=O)c3c(F)cccc3F)c2F)c(-c2ccnc(N)n2)s1 | enzyme activity, inhibitor, radiometric | 1 µM | remaining activity | 51%
Cc1noc([C@H]2C[C@@H](c3ccc(C(F)(F)F)cc3)CN(C(=O)N3CCS(=O)(=O)C3)C2)n1 | cell-free assay, competition with immobilised ligand | 1 µM | remaining binding | 89%
Cn1c2c(c3ccc(Cl)c(Cl)c31)C(C#N)C1(CCOCC1)NC2=O (centres unmarked) | thermal stability, DSF | 10 µM | ΔTm | 0.4 °C
CC(=O)c1c(NS(C)(=O)=O)c2cc(-c3ccc(Cl)cc3)c(-c3ccc(Cl)cc3Cl)nc2n(C)c1=O | cell-free assay, competition with immobilised ligand | 1 µM | remaining binding | 100%
Cc1ccc(Nc2nccc(N(C)c3ccc4c(C)n(C)nc4c3)n2)cc1S(N)(=O)=O | enzyme activity, inhibitor | 0.5 µM | remaining activity | 97.3%
CCN1CCC2(CC1)NC(=O)c1c(c3ccc(Cl)c(Cl)c3n1C)C2C#N (racemic) | thermal stability, DSF | 10 µM | ΔTm | -0.2 °C
COc1cc(-c2cc(-c3ccc(N4CCNCC4)cc3)cnc2C)cc(OC)c1OC | enzyme activity, inhibitor | 1 µM | inhibition | 2%
COc1cc2ncnc(Nc3ccc(Oc4ccccc4)cc3C)c2cc1OC | enzyme activity, inhibitor | 1 µM | inhibition | -2%
Cn1cncc1C1=CN(c2ncnc3[nH]cnc23)CCS1 | enzyme activity, inhibitor, radiometric | 50 nM | inhibition | 13.5%
Nc1ncnc2occ(-c3ccc(NC(=O)Nc4cc(C(F)(F)F)ccc4F)cc3)c12 | cell-free assay, inhibitor | 20 µM | remaining signal | 77%
CCCCNc1ncc2c(-c3ccc(F)cc3)nn(C[C@H]3CC[C@H](N)CC3)c2n1 | target engagement in cells, inhibitor, chemoproteomics | 20 mM | inhibition | 5.7%
CNC(=O)c1ccc(Nc2ncc(C(F)(F)F)c(NCc3nccnc3N(C)S(C)(=O)=O)n2)cc1 | cell-free assay, competition with immobilised ligand | 0.1 µM | remaining binding | 85%
CN(C)c1ncc(F)c(-c2cnn3ncccc23)n1 | binding | 1 µM | remaining binding | 100%
O=C(Nc1cnn(-c2csc(C(=O)NC3COC3)c2)c1)Nc1c(F)cccc1Cl | enzyme activity, inhibitor | 5 µM | remaining activity | 96.1%
Cc1cc(C)c(-n2ccn3nc(-c4cccnc4)cc23)cc1NC(=O)c1cc(C#N)cc(S(F)(F)(F)(F)F)c1 | cell-free assay, competition with immobilised ligand | 0.1 µM | remaining binding | 79.1%
CC1(C)NC(=O)c2[nH]c3c(Cl)c(Cl)ccc3c2C1C#N (centres unmarked) | thermal stability, DSF | 10 µM | ΔTm | 1.6 °C
Cc1cc(NC(=O)c2cccc3cc(-c4cccc5[nH]nc(N)c45)ccc23)ccc1F | enzyme activity, inhibitor | 0.1 µM | activity vs control | 92%
C[C@@H]1CN(c2cc(-c3nn(C)c4ccc(OC5(C)CC5)cc34)ncn2)C[C@H](C)O1 | cell-free assay, competition with immobilised ligand | 1 µM | remaining binding | 100%
Cc1ccc(NC(=O)c2ccc(C)c(C(F)(F)F)c2)cc1C#Cc1nn(C2CCC(O)CC2)c2ncnc(N)c12 (centres unmarked) | cell-free assay | 10 µM | remaining signal | 66%
C[C@H](c1cccc(C#N)c1)n1cc(Cl)cc(C(N)=O)c1=N | cell-free assay, competition with immobilised ligand | 1 µM | remaining binding | 100%
CCOc1cc(-c2nncn2C)ccc1Nc1ncc2cc(C)nc(NCC(C)(C)C)c2n1 | enzyme activity, inhibitor, FRET | 1 µM | inhibition | < 15%
O=C1NC(=O)c2cc(Nc3ccc(F)cc3)c(Nc3ccc(F)cc3)cc21 | cell-free assay | 0.5 µM | remaining signal | 101%
